Published values pooled from the literature.
Each line is one published result; the experiments were not run side by side.
Read-out: cell growth or viability

SMILES | cell line | assay | conditions | IC50
COc1ccc(OC)c(NC(=S)NN=Cc2ccccn2)c1 | BHK | SRB | 48 h | 111 µM
Cn1ccnc1CNCCNc1ccnc2cc(Cl)ccc12 | CHO | MTT |  | 240 µM
NCCOc1cc(C(=O)Nc2cc(OCCN)c3ccccc3n2)nc(C(=O)Nc2cc(OCCN)c3ccccc3n2)c1 | HT-1080 | ATP luminescence | 72 h | 0.6 µM
CCCON(Cc1ccc(C(=O)NO)cc1)C(=O)Nc1ccccc1 | SUP-B15 | ATP luminescence | 72 h | 6.78 µM
C=CC(=O)Nc1ccc(CCn2cc(C[C@@]3(O)C[C@@H]4c5cc(OCc6cc(C)cc(C)c6)c(OCc6cc(C)cc(C)c6)cc5CCN4[C@@H](C)C3)nn2)cc1 | GES1 | MTT | 48 h | 0.73 µM
C#CCOc1cc(C(=O)Nc2cc(OCCN)c3ccccc3n2)nc(C(=O)Nc2cc(OCCN)c3ccccc3n2)c1 | HT-1080 | ATP luminescence | 72 h | 4.7 µM
O=C1Nc2ccccc2C1=Cc1cc2ccc(Cl)cc2nc1Cl | CHO | MTT | 72 h | 39.2 µM
O=C(Nc1ccccc1CO)c1c[nH]c2ccc(Cl)cc12 | T24 | MTT |  | 18 µM
COc1cc(C(=O)Nc2cc(OCCN3CCCC3)c3ccccc3n2)nc(C(=O)Nc2cc(OCCN3CCCC3)c3ccccc3n2)c1 | HT-1080 | ATP luminescence | 72 h | 1.5 µM
CCCCCC/N=C1\c2cc(C(N)=O)nc3c(N)c(Cl)c(N)c(c23)N1C | HCC4017 |  |  | 2.87 µM
O=C(Nc1cc(OCCN2CCCC2)c2ccccc2n1)c1cc(OCCN2CCCC2)cc(C(=O)Nc2cc(OCCN3CCCC3)c3ccccc3n2)n1 | HT-1080 | ATP luminescence | 72 h | 2.2 µM
COc1c(C)c(OS(=O)(=O)c2ccc3ccccc3c2)c(C)c(OS(=O)(=O)c2ccc3ccccc3c2)c1C(=O)/C=C/c1ccccc1 | SH-SY5Y | SRB | 72 h | > 50 µM
COc1cc(Nc2nccc(-c3cnn4nc(OC)ccc34)n2)cc(C(F)(F)F)c1 | A 172 | ATP luminescence |  | 0.43 µM
Oc1ccccc1CN=CCNc1ccnc2cc(Cl)ccc12 | CHO | MTT |  | > 300 µM
CCN1C(=O)N(c2c(F)c(OC)cc(OC)c2F)Cc2cnc3[nH]c(CN4CCOCC4)cc3c21 | SNU-16 | ATP luminescence | 96 h | 0.00338 µM
NCCCOc1cc(NC(=O)c2cc(OCc3c[nH]nn3)cc(C(=O)Nc3cc(OCCCN)c4ccccc4n3)n2)nc2ccccc12 | HT-1080 | ATP luminescence | 72 h | 35.2 µM
CC(C)C[C@H](NC(=O)[C@H](Cc1ccccc1)NC(=O)c1cnccn1)B(O)O | A 172 | ATP luminescence |  | 0.0087 µM
